Experimental data: ChEMBL document CHEMBL4513216, “Probing the Open Global Health Chemical Diversity Library for Multistage-Active Starting Points for Next-Generation Antimalarials” (ACS Infect Dis, 2020)

Assay: Toxicity liver stage against HepG2, at 10uM
Assay type: cell-based
Parameters: test concentration 10 uM, cell line HepG2-A16-CD81EGFP
Settings: human, HepG2-A16-CD81EGFP cells; read-out: INHIBITION
Procedure, shortened: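 Uninfected HepG2-A16-CD81EGFP cells, 3 × 10^3 per well, 1536-well, plated on prespotted compound at 10 μM final, parasite-free screening media added to match infected plates; puromycin 10 μM positive, DMSO 0.5% negative; run in parallel with 48 h PbLuc assay at 37 °C, 5% CO2; viability by CellTiter-Glo luminescence, normalized to controls.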

SMILES | cytotoxicity at 10 µM [%]
COc1cccc(OCCNCc2ccccc2)c1 | 10.7
COCCN1C(=O)CO[C@H]2CN(CCCc3ccccc3)C[C@H]21 | 52.8
CCC(C)[C@H](NC(=O)c1ccc(F)cc1-n1cnnn1)C(=O)OC (stereo partly specified) | 5.55
COc1ccc(-c2n[nH]c(C)c2CC(=O)N2CCOCC2)cc1 | -14.2
Cc1nnc(C2CCN(C(=O)c3ccc4nccnc4c3)CC2)s1 | 5.05
O=C(Cc1ccccc1Cl)Nc1cnn(C2CCOC2)c1 (stereo unspecified) | 2.63
CC(=O)N1CCC2(CCN(CC3CCCCC3)C2)CC1 | 2.05
CN(C)CCN1C(=O)CCC12CCCN(C(=O)CC1CC1)CC2 (stereo unspecified) | -1.48
Cn1cccc1C(=O)N1CC[C@@H]2[C@@H]1CC(=O)N2CC1CCOCC1 | -2.82
O=C(C1CCOC1)N1CCc2ncnc(NC3CCC3)c2CC1 (stereo unspecified) | -151
N#Cc1cccc(CN2CCC3(CC(C(=O)NCC4CC4)=NO3)C2)c1 (stereo unspecified) | 8.73
CC(=O)N1CC[C@@H]2O[C@@H](COCC(=O)N3CCCC3)CC[C@@H]21 | -7.73
c1ccc(COC[C@H]2CC[C@H]3[C@H](CCN3Cc3ccco3)O2)nc1 | -144
COc1ncccc1C(=O)N1CC[C@H]2C[C@H](c3ccncn3)O[C@@H]2C1 | 9.4
COCCNCc1ccc(OCC(=O)NC(C)(C)C)cc1 | -8.08
COCC(=O)NC(Cc1cc(N(C)C)nc(C2CC2)n1)c1ccccc1 (stereo unspecified) | 3.03
COCC(=O)N[C@@H]1CN(Cc2ccc3c(c2)OCCO3)C[C@H]1O | -27.1
Cc1ccc(C(=O)N2Cc3ccccc3OC3(CCOCC3)C2)cn1 | -25.8
Cc1nc2ccccn2c1CC(=O)N[C@@H]1CC[C@@H](N2CCOCC2)[C@@H]1O | -1.68
Cc1nc(C2CCCN2C(=O)COc2ccccc2)ncc1C(N)=O (stereo unspecified) | -19.1
Cc1cc(CCC(N)=O)cc(C2CCCN2Cc2cnc(C)nc2)n1 (stereo unspecified) | -26.1
COc1ccccc1CN1CCC(c2nn(CCN)c3nccnc23)C1 (stereo unspecified) | -32.7
COc1ccc(CN(C)[C@@H]2CN(C(=O)c3cccnc3)C[C@H]2O)cc1 | 10.9

SMILES | cytotoxicity at 10 µM [%]
C=Cn1ncc(CN2C[C@@H]3CCCN3C[C@H]2Cc2ccccc2)c1C | -18.5
CCc1cc(O)nc(C2CCCN2C(=O)c2cc(CC)on2)n1 (stereo unspecified) | -12.6
NC(=O)CN1CCCC1c1csc(Nc2cnccn2)n1 (stereo unspecified) | -11.2
O=c1oc2ccccc2n1CCN(CC1CCOC1)C1CC1 (stereo unspecified) | 4.78
O[C@@H]1CN(Cc2cc(Cl)cc3cccnc23)C[C@@H]1O | 0.342
CC(C)c1nnc2n1CC(CNC/C=C/c1ccccc1)CC2 (stereo unspecified) | 3.76
Cn1c(C2CC2)nc2c1CCN(CC(=O)NC1CCCCNC1=O)C2 (stereo unspecified) | 3.73
COCCN1CCN(CC2CCCCO2)CC1 (stereo unspecified) | 6.29
N#Cc1cccnc1NCc1cccnc1N1CCCCC1 | -48.3
CCCC(=O)NCc1cccc(C(=O)OC)c1 | 5.99
O=C(NCCc1nnc[nH]1)Nc1cccc(SC(F)F)c1 | -42.4
Cc1nc(C)c(S(=O)(=O)NC(=O)c2sccc2C)s1 | 0.25
COCc1nc(CNc2cc(C)on2)cs1 | 4.05
CCOc1cccc(C(=O)N(CCC#N)Cc2ccccn2)c1 | 5.42
CCC(CNC(=O)c1ccco1)N1CCc2ccccc2C1 (stereo unspecified) | 18.3
CN(Cc1ccc(C#N)cc1)C(=O)c1ccnc(OC2CCC2)c1 | 7.59
COc1c(CNCc2cccnc2N2CCN(C)CC2)c(C)nn1C | -134
COc1cccc(C2CCCN2Cc2nnnn2C2CC2)c1 (stereo unspecified) | 4.17
CCNC(=O)N1CCC(NC(=O)NCCc2ccc(C)cc2C)C1 (stereo unspecified) | -44.6
Cn1cc(N2CCCC(SCc3nc(C4CC4)no3)C2=O)cn1 (stereo unspecified) | 21.8
Cc1cc(NC(=O)CN(CC(C)O)c2ccccc2)on1 (stereo unspecified) | -2.15
Cc1ccc(OCC(C)NS(=O)(=O)N(C)C)cc1 (stereo unspecified) | 8.81
CS(=O)(=O)NCCN(CCCO)C1CCc2ccccc21 (stereo unspecified) | 3.09

SMILES | cytotoxicity at 10 µM [%]
COc1ccc(-c2noc(C(CC(C)C)N3CCCCC3=O)n2)cn1 (stereo unspecified) | -54.2
N#CCSCCCN1CCC(C(=O)N2CCCCCC2)CC1 | 5.37
O=C(CN1CCC(C(=O)c2cc(F)ccc2F)CC1)NC1CCCC1 | 4.93
CCOC1CCC2(CCN(C(=O)c3c[nH]cn3)CC2)c2ccccc21 (stereo unspecified) | 7.5
Cc1noc([C@H]2CC[C@@H]3[C@@H](CCN3c3ncccn3)O2)n1 | 3.06
c1cc(CN2CC[C@H]3O[C@@H](COCC4CCOCC4)CC[C@H]32)ccn1 | -69.8
CNC(=O)[C@@]12CCO[C@@H]1CCN(S(=O)(=O)c1ccccc1F)C2 | -71.2
CCN(CC)C(=O)[C@@H]1C[C@@H](NC(=O)c2ccn(C(C)(C)C)c2)CN1C | -4.12
Cc1cccc(=O)n1CCC(=O)N1CC[C@](C)(O)[C@H](C)C1 | 2.81
CNS(=O)(=O)c1ccc(CN2CCCC2c2ccc(F)cc2)cc1 (stereo unspecified) | 11.6
O=C(NCCO)c1coc(Cn2cnc3ccccc32)n1 | -4.48
Clc1cc(N2CCC(N3CCCC3)CC2)nc2[nH]ccc12 | -0.77
COc1ccc(-c2cn(CCn3c(C)cc(C)nc3=O)nn2)cn1 | 6.05
CC(C)=CCN1CCN(CCCc2ccccc2)[C@H]2CS(=O)(=O)C[C@H]21 | -1.06
COc1cc(-c2nccn2C(C)CCn2cccn2)cc2c1OCO2 (stereo unspecified) | 0.562
CN(Cc1ccccc1)c1ncccc1CNC1CCSCC1 | -2.84
CN(Cc1csc(-c2cccs2)n1)CC(O)CO (stereo unspecified) | -0.712
CCSCCNc1nc(-c2ccccn2)nc2c1c(C)nn2C | 6.35
CC(C)Cc1noc(CN(C)C(=O)CCNC(=O)c2ccccc2F)n1 | -9.22
COc1ccc(-c2ccncc2)cc1CNC1CCCC1 | -47.7
C/C=C(\C)CN1C[C@@H](NC(=O)c2ccc(F)c(F)c2)C[C@H]1C(=O)NCC | 14
CCC[C@@H]1CN(C(=O)c2cc3ccccc3cc2O)C[C@H]1N(C)C | -10.2
CCc1ccccc1OCCNCCc1c[nH]cn1 | 4.69

SMILES | cytotoxicity at 10 µM [%]
Cc1cc(C)n(CC(=O)N2Cc3cnc(C(C)(C)C)nc3C2)n1 | 3.1
CN1CCCC1CCn1ccnc1-c1nc(-c2ccccc2)no1 (stereo unspecified) | -5.35
Cc1cc(-c2nn(C)c(Cl)c2CN2Cc3ccccc3C(O)C2)no1 (stereo unspecified) | 4.1
CCNC(=O)c1ccnc(NCC2COc3cc(OC)ccc3C2)c1 (stereo unspecified) | 0.145
CN1CCC(Oc2ccc(NC(=O)c3ccccc3Br)cc2)CC1 | -15.6
CCc1ccc(C2NCCc3cc4c(cc32)OCCO4)cc1 (stereo unspecified) | -6.63
Cc1cncc(C2CCCN(C(=O)c3scnc3C)C2)n1 (stereo unspecified) | -2.19
Cc1ccc(NC2CCN(C(=O)c3ccc(C)o3)CC2)nn1 | -4.69
Cc1ccc(C(=O)NCCCNc2ccc(C(F)(F)F)cn2)cc1 | -2.34
CCCOCC(=O)NS(=O)(=O)c1ccc2c(c1)OCCCO2 | -5.67
CC(C)CN(C)c1ccc(C(=O)N2CCCC2c2cnn(C)c2)cn1 (stereo unspecified) | -6.95
CC(NC(=O)NCCCO)c1ccc2c(c1)OCCO2 (stereo unspecified) | -2.92
CN1CCOC(CNC(=O)CCCOc2ccccc2F)C1 (stereo unspecified) | -3.15
CC(C)c1nnc2n1CCN(Cc1csc(CC(=O)N(C)C)n1)C2 | -15.9
Cc1nc(C)n(CC2CCCN2CCc2cccs2)n1 (stereo unspecified) | -3.51
CC(C)Oc1ncccc1CNC(=O)N1CCC1c1ccccc1 (stereo unspecified) | -4.92
CCCOc1ccc(CNC2CCCc3c2cnn3CC)cc1OC (stereo unspecified) | -10.8
CN(CCCNC(=O)N1CCCC1c1ccsc1)c1ccccn1 (stereo unspecified) | -4.53
COc1ccccc1C(=O)NC(C)CC(=O)O (stereo unspecified) | -2.43
Cc1nc(C2CCCN(C(=O)c3cccc(S(C)(=O)=O)c3)C2)no1 (stereo unspecified) | -2.33
c1cc(CN2CCCC(c3noc(C4CC4)n3)C2)no1 (stereo unspecified) | -7.57
CN(C(=O)CN1CCOC(Cn2cccn2)C1)c1nccs1 (stereo unspecified) | -14.2
Clc1ccc(-n2cc(CNC3CCc4ncnn4C3)cn2)cc1 (stereo unspecified) | 0.77

SMILES | cytotoxicity at 10 µM [%]
CNc1cc2c(nn1)CCN(C(=O)c1ccoc1)C2 | 4.6
O=C(N[C@@H]1CN[C@H]2CCCO[C@H]21)c1cnccn1 | 6.38
CCOc1cc2c(cc1CNC(Cc1cccs1)c1nccs1)OCO2 (stereo unspecified) | 7.15
CCNC(=O)[C@@H]1CCCN1[C@@H](C(=O)NC)C1CC1 | -2.39
CCN1C(=O)CCCC12CCCN(C(=O)c1ccncc1F)C2 (stereo unspecified) | -3.27
O=C(c1ccco1)N1CC2(CCNCC2)c2cc(Cl)ccc21 | 0.199
COc1ccc2c(c1)C1(CCN(Cc3nccs3)CC1)N(C)CC2 | -148
COc1cc2cc(C)c(SCCN3CCCCC3)nc2cc1OC | -0.883
CCc1cnc(N2CC[C@H]3[C@@H]2CCC(=O)N3CC2CCOCC2)nc1 | 4.28
CCOCC1CN(CC2CC2)Cc2nn(C)cc21 (stereo unspecified) | -76
O=C1NCC[C@]12CN(Cc1ccncc1)C[C@H]2c1ccccc1 | -147
CC1Cc2cc(-c3cncn3CC(=O)NC(C)(C)C)ccc2N1C (stereo unspecified) | -40.5
Cc1cccc(C(=O)N2CCC[C@]3(C[C@@H](OCC4CC4)CO3)C2)n1 | -82.9
CS(=O)(=O)N[C@@H]1CCN(Cc2cccnc2)[C@H]1Cc1ccccc1 | -74.5
COCCN1CCC2(CC1)CN(C(=O)c1ccco1)CCO2 | -1.27
CCC(CC)NC(=O)c1ncn2c1CN(CC)S(=O)(=O)c1ccccc1-2 | -85.1
Cc1ccc(CN2CCC3(CC2)C(c2ccccc2)CC(=O)N3C)o1 (stereo unspecified) | -101
COCC1CN(C(=O)COc2ccccc2)Cc2ncn(C)c21 (stereo unspecified) | 0.104
Nc1nc2cn(C3CCCC3)c(=O)c-2c[nH]1 | -14.5
